Experimental data from PubChem BioAssay.
Calls of active or inactive are those of the source.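 How the source made its calls, unless noted: active means viability at or under a set limit in both replicates, limit being median viability minus 3 SD (cut at about 48% in these data, passing the limit was not always enough); inconclusive means at or under the limit in just one replicate; inactive means at or above the limit in both replicates.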

Tests used:
[1] = reduced viability of SK-BR-3 breast cancer cells – cell-based, 24 h, human, pilot screen (AID 572;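 active means viability at or below 10% of carrier control in both of two separate runs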;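 further: compound exposure lasted between 18 and 24 h rather than exactly 24 h; 100% = carrier-treated control wells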); details: SK-BR-3 viability, CellTiter-Glo luminescence, at 10 µM, stronger effect = lower value
[2] = HUVEC growth inhibition – cell-based, human, primary screen (AID 575;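 active means viability at or below 30% in both replicate assays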;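 further: 100% = median of untreated cell wells with 0.1% DMSO on each plate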); details: HUVEC proliferation, CellTiter-Glo luminescence, 72 h; at 10 µM; stronger effect = lower value
Method in brief: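 Material: primary human umbilical vein endothelial cells / Schedule: 72 h exposure, 37 °C, 5% CO2, 30 min RT equilibration / Signal: ATP-based CellTiter-Glo luminescent read / Read-out basis: percent of median DMSO-control luminescence / Control set: 32 DMSO-only cell-control wells (high), 32 MePR drug-control wells (low) per plate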

[3] = H69AR cell proliferation blockers – human, duplicate replicates, primary screen (AID 580); details: H69AR lung tumor cells viability, ATP luminescence, 72 h; at 10 µM; stronger effect = lower value;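 further: 100% = mean luminescence of untreated wells and 0% = no signal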
[4] = MRP1 drug-resistance reversers in H69AR cells – cell-based, doxorubicin co-treatment, pilot screen (AID 601;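 active means viability loss from added drug above about 55%, and viability with drug at most 40%, in both replicates, limit read from the data, passing the limit was not always enough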); details: CellTiter-Glo, 72 h, at 10 µM; for differential viability (reversal): stronger effect = higher value
[5] = yeast transport mutant growth inhibition pilot in 384-well plates, post-Golgi transport modulator project (AID 636; in the data active means inhibition above about 31%); details: absorbance 615 nm, about 18 h, stronger effect = higher value
[6] = growth suppression of yeast trafficking mutant, preliminary HTS, modulators of trafficking downstream of Golgi apparatus project, 1536-format plate, OD 615 nm (AID 637; in the data active means inhibition above about 30%); details: yeast transport mutant growth, absorbance 615 nm, 18 h; stronger effect = higher value
[7] = H69AR cells + 2 uM doxorubicin, measured here: viability with 2 uM doxorubicin, stronger effect = lower value
[8] = H69AR cells, compound alone cytotoxicity

Row | Structure (SMILES) | viability [1] | viability [2] | viability [3] | differential viability (reversal) ([4]; H69AR cells + 2 uM doxorubicin) | viability [4, 7] [%] | viability [4, 8] [%] | inhibition [5] | inhibition [6]
1 | C=CCNC(=O)C1CC(=O)N(c2ccc(OCC(=O)Nc3ccc(OC)cc3)cc2)C1 (stereo unspecified) | 99% (inactive) | 112% (inactive) | 108% (inactive) | 5.12% (inactive) | 103 | 108 | -0.81% (inactive) | -0.18% (inactive)
2 | CC(=O)SCCC(=O)Nc1ccccc1 | 88% (inactive) | 87.2% (inactive) | 92.5% (inactive) | 5.22% (inactive) | 87.3 | 92.5 | -7.12% (inactive) | 0.81% (inactive)
3 | CCCC1c2ccc(C)n2CCN1C(=O)Nc1ccccc1Cl (stereo unspecified) | 92% (inactive) | 92.2% (inactive) | 93.5% (inactive) | 6.95% (inactive) | 86.6 | 93.5 | 2.73% (inactive) | 8.2% (inactive)
4 | COCCCNC(=O)C1CCN(C(=O)Nc2ccc(Cl)cc2)CC1 | 131% (inactive) | 92.2% (inactive) | 99% (inactive) | 11.6% (inactive) | 87.4 | 99 | -1.04% (inactive) | 1.15% (inactive)
5 | Cc1ccc2[nH]c3c(=O)n(CCCN4CCN(C)CC4)cnc3c2c1 | 115% (inactive) | 99.9% (inactive) | 95.5% (inactive) | 2.28% (inactive) | 93.2 | 95.5 | -4.67% (inactive) | 0% (inactive)
6 | O=S(=O)(NCC1CCCO1)c1ccc2c(c1)OCCO2 (stereo unspecified) | 128% (inactive) | 98% (inactive) | 97.6% (inactive) | 0.805% (inactive) | 96.8 | 97.6 | 0.41% (inactive) | -5.48% (inactive)
7 | O=c1c2ccccc2c(/C=N/n2cnnc2)c(O)n1-c1ccccc1 | 84% (inactive) | 103% (inactive) | 100% (inactive) | 16.3% (inactive) | 83.9 | 100 | -7.7% (inactive) | -3.09% (inactive)
8 | O=C(Nc1ccc2oc(=O)ccc2c1)c1cccnc1 | 111% (inactive) | 107% (inactive) | 98.9% (inactive) | 14.6% (inactive) | 84.2 | 98.9 | -4.38% (inactive) | -0.18% (inactive)
9 | N#Cc1ccc(CSc2nnc(-c3ccccn3)n2-c2ccccc2)cc1 | 62% (inactive) | 93.5% (inactive) | 95.1% (inactive) | 6.06% (inactive) | 89.1 | 95.1 | -7.67% (inactive) | -1.09% (inactive)
10 | COc1nc(C)ccc1-c1noc(-c2ccncc2)n1 | 101% (inactive) | 86.5% (inactive) | 95.1% (inactive) | 11.4% (inactive) | 83.6 | 95.1 | -8.22% (inactive) | 1.45% (inactive)
11 | O=C(CN1CCC(O)(c2ccc3c(c2)OCO3)CC1)OC1CCCCC1 | 83% (inactive) | 103% (inactive) | 96.8% (inactive) | 3.36% (inactive) | 93.4 | 96.8 | -7.3% (inactive) | 2.73% (inactive)
12 | COc1ccc(Nc2nc(-c3sc(N)nc3C)cs2)cc1 | 93% (inactive) | 92.9% (inactive) | 80.2% (inactive) | -5.13% (inactive) | 85.3 | 80.2 | -8.24% (inactive) | 0.73% (inactive)
13 | CCCCn1c(=O)[nH]c(=O)c2c1nc(COc1ccc(C#N)cc1)n2CCC | 106% (inactive) | 83.1% (inactive) | 88% (inactive) | 11.3% (inactive) | 76.7 | 88 | -1.04% (inactive) | -2.46% (inactive)
14 | CC(Cc1ccc(O)c(O)c1)C(C)Cc1ccc(O)c(O)c1 (stereo unspecified) | 87% (inactive) | 22.3% (active) | 77.4% (inactive) | -1.66% (inactive) | 79.1 | 77.4 | -5.45% (inactive) | -6.33% (inactive)
15 | C=CCSc1nnc(-c2ccc(Cl)cc2Cl)o1 | 96% (inactive) | 107% (inactive) | 87.9% (inactive) | 19.9% (inactive) | 67.9 | 87.9 | -5.47% (inactive) | 0.73% (inactive)
16 | NC(=O)OCC(COC(N)=O)c1ccccc1 | 132% (inactive) | 89.3% (inactive) | 90.7% (inactive) | -6.82% (inactive) | 97.5 | 90.7 | -0.13% (inactive) | 2% (inactive)
17 | CCOC(=O)c1c2n(c3ccc(O)cc13)CCCCC2 | 111% (inactive) | 89.7% (inactive) | 82.4% (inactive) | 1.8% (inactive) | 80.6 | 82.4 | -7.47% (inactive) | 0% (inactive)
